Results taken from ChEMBL document CHEMBL2407037, “Parvifloranines A and B, two 11-carbon alkaloids from Geijera parviflora” (J Nat Prod, 2013).
Active and inactive are the calls of the source. The calls are words filed in the database; no cut-off is given here.

Key:
Escherichia coli = assay: Antibacterial activity against Escherichia coli; type: functional, organism-based
Pseudomonas aeruginosa = assay: Antibacterial activity against Pseudomonas aeruginosa; type: functional, organism-based
[1] = system: Staphylococcus epidermidis; assay: Antibacterial activity against Staphylococcus epidermidis; type: functional, organism-based
Staphylococcus aureus [2] = assay: Antibacterial activity against methicillin-sensitive Staphylococcus aureus; type: functional, organism-based
[3] = Solubility of the compound; type: physicochemical
Staphylococcus aureus [4] = assay: Antibacterial activity against methicillin-resistant Staphylococcus aureus; type: functional, organism-based
NIH3T3 = assay: Inhibition of A23187-induced prostaglandin E2 production in Swiss albino mouse 3T3 cells; type: functional, cell-based
RAW264.7 [5] = assay: Inhibition of LPS-induced TNF-alpha production in mouse RAW264.7 cells; type: functional, cell-based
RAW264.7 [6] = assay: Selectivity index, ratio of EC50 for mouse RAW264.7 cells to IC50 for mouse RAW264.7 cells assessed as LPS-induced NO production; type: functional
Outline: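 Index is cytotoxicity EC50 in RAW 264.7 cells (24 h ATPlite) divided by the IC50 for inhibition of LPS-induced nitrite production in the same cells (Griess readout).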

RAW264.7 [7] = assay: Cytotoxicity against mouse RAW264.7 cells after 24 hrs by ATPLite assay; type: cell-based; conditions: RAW264.7, 24 h
Outline: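 RAW 264.7 cells in colour-free DMEM with 10% FBS, 2 mM L-glutamine, 1 mM pyruvate, penicillin/streptomycin; 30 000 cells/well, compounds from DMSO stocks diluted 20-fold in medium, six concentrations; 24 h at 37 °C, 5% CO2. Cellular ATP read by ATPlite luminescence after lysis and 10 min dark adaptation. Chlorambucil as positive control; triplicate; EC50 from curve fit.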

RAW264.7 [8] = assay: Inhibition of LPS-induced NO production in mouse RAW264.7 cells incubated 1 hr prior to LPS challenge measured after 20 hrs by Griess assay; type: functional, cell-based
Outline: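 RAW 264.7 cells seeded at 10^6 cells/mL and grown 20 h before compound (DMSO stock diluted 20-fold in medium). After 1 h pretreatment, LPS (10 μg/mL stock, 10 μL/well) added, then 20 h further incubation. Supernatant nitrite read by Griess reagent, 20 min at 23 °C, absorbance 550 nm, against 0–100 μM nitrite standards. Output expressed as % of solvent control; triplicate, mean and SD.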

Structure (SMILES): C/C(=C\COc1ccc2ccc(=O)oc2c1)C1=C(CN2CCCC2C(=O)O)C(=O)C(C)(C)O1 (mixture of isomers)
- Activity (Escherichia coli): inactive
- Activity (Pseudomonas aeruginosa): inactive
- Activity [1]: inactive
- Activity (Staphylococcus aureus [2]): inactive
- solubility [3]: 245 µg/mL
- Activity (Staphylococcus aureus [4]): inactive
- inhibition (NIH3T3): inactive
- inhibition (RAW264.7 [5]): inactive
- Selectivity Index (RAW264.7 [6]): 3.2
- EC50 (RAW264.7 [7]): 74.7 µM
- IC50 (RAW264.7 [8]): 23.4 µM
